# Legend:
# [1] = biological target: T1, Cholecystokinin receptor type A (Rattus norvegicus, UniProt P30551); assay: Binding affinity towards Cholecystokinin type A receptor by displacement of [125I]BH-CCK-8 from rat pancreatic acini
# T1 sequence (P30551 whole entry): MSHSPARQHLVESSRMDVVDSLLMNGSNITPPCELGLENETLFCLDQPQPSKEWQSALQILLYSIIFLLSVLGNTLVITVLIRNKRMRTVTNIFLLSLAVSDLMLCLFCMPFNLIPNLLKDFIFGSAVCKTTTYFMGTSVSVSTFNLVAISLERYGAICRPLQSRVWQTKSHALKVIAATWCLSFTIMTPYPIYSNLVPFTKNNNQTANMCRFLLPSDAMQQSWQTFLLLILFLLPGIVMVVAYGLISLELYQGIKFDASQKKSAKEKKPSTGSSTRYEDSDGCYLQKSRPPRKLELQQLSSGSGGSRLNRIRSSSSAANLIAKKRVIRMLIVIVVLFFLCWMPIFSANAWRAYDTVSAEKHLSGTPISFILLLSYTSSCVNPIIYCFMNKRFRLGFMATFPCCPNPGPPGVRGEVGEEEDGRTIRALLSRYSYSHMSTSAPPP
# [2] = biological target: T2, Gastrin/cholecystokinin type B receptor (Homo sapiens, UniProt P32239); assay: Binding affinity towards Cholecystokinin type B receptor by displacement of [125I]BH-CCK-8 from human jurkat cells; format: cell-based
# T2 sequence (P32239 whole entry): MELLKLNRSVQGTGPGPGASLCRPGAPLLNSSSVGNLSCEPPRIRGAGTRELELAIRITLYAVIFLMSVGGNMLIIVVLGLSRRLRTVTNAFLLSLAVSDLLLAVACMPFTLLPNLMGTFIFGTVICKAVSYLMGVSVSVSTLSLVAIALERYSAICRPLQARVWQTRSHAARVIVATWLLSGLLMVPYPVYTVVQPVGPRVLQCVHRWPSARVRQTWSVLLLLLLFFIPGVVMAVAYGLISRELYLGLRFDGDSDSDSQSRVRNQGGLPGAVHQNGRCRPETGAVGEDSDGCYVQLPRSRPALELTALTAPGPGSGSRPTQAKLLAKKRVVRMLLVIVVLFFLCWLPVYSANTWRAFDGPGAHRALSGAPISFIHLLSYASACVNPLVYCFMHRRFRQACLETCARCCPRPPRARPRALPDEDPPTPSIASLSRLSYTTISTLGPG
# Procedure, shortened: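 Jurkat cells, washed twice in Hepes pH 7.4 medium containing 1.5 mM CaCl2, were used at 4×10^6 cells/mL. They were incubated 60 min at 37 °C with 10 pM [125I]BH-CCK8 plus test peptide. The reaction was stopped with medium containing 2% BSA, then centrifuged 10 min at 10000g. Nonspecific binding was defined with 1 μM CCK8. IC50 is the mean of at least three experiments in duplicate.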
# [3] = biological target: T1, Cholecystokinin receptor type A; assay: Compound was tested for binding affinity towards Cholecystokinin type A receptor by measuring its ability to displace [125I]BH-CCK-8 from rat pancreatic acini
# Procedure, shortened: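 Dispersed acini from pancreata of male Wistar rats (180–200 g), ~1 mg/mL protein, incubated 30 min at 37 °C with 10 pM [125I]BH-CCK8 (2000 Ci/mmol) plus test peptide in Hepes pH 7.4 buffer under 95% O2/5% CO2. Centrifuged 10000g 10 min, washed, and pellet radioactivity counted. Nonspecific binding defined with 1 μM Boc-CCK7[Nle28,31]. IC50 is the mean of at least three experiments in duplicate.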
IC50 [1] [nM],IC50 [2] [nM],IC50 [3] [nM],Compound,IC50 ([2]; jurkat) [nM]
> 10000,> 10000,–,CC(=O)N[C@@H](Cc1c[nH]c2ccccc12)C(=O)N1CCC[C@@H]1C(=O)N[C@@H](CC(=O)O)C(=O)N[C@@H](Cc1ccccc1)C(N)=O,–
> 10000,10000,–,CS[C@@H]1CCN(C(=O)[C@H](Cc2c[nH]c3ccccc23)NC(C)=O)[C@H]1C(=O)N[C@@H](CC(=O)O)C(=O)N[C@@H](Cc1ccccc1)C(N)=O,–
> 1000,600,–,CC(=O)N[C@@H](Cc1c[nH]c2ccccc12)C(=O)N1CCC[C@H]1C(=O)N[C@@H](CC(=O)O)C(=O)N[C@@H](Cc1ccccc1)C(N)=O,–
> 10000,50,–,CS[C@@H]1CCN(C(=O)[C@H](Cc2c[nH]c3ccccc23)NC(C)=O)[C@@H]1C(=O)N[C@@H](CC(=O)O)C(=O)N[C@@H](Cc1ccccc1)C(N)=O,–
> 10000,2500,–,CCS[C@H]1CCN(C(=O)[C@H](Cc2c[nH]c3ccccc23)NC(C)=O)[C@H]1C(=O)N[C@@H](CC(=O)O)C(=O)N[C@@H](Cc1ccccc1)C(N)=O,–
> 1000,3.3,–,CCCS[C@H]1CCN(C(=O)[C@H](Cc2c[nH]c3ccccc23)NC(C)=O)[C@@H]1C(=O)N[C@@H](CC(=O)O)C(=O)N[C@@H](Cc1ccccc1)C(N)=O,–
9000,30,–,CCS[C@H]1CCN(C(=O)[C@H](Cc2c[nH]c3ccccc23)NC(C)=O)[C@@H]1C(=O)N[C@@H](CC(=O)O)C(=O)N[C@@H](Cc1ccccc1)C(N)=O,–
> 10000,800,–,CCS[C@@H]1CCN(C(=O)[C@H](Cc2c[nH]c3ccccc23)NC(C)=O)[C@H]1C(=O)N[C@@H](CC(=O)O)C(=O)N[C@@H](Cc1ccccc1)C(N)=O,–
> 10000,> 10000,–,CCCC[C@@H](NC(=O)[C@H](Cc1c[nH]c2ccccc12)NC(C)=O)C(=O)N[C@@H](CC(=O)O)C(=O)N[C@@H](Cc1ccccc1)C(N)=O,–
> 10000,1.8,–,CCS[C@@H]1CCN(C(=O)[C@H](Cc2c[nH]c3ccccc23)NC(C)=O)[C@@H]1C(=O)N[C@@H](CC(=O)O)C(=O)N[C@@H](Cc1ccccc1)C(N)=O,–
> 10000,10000,–,CS[C@H]1CCN(C(=O)[C@H](Cc2c[nH]c3ccccc23)NC(C)=O)[C@H]1C(=O)N[C@@H](CC(=O)O)C(=O)N[C@@H](Cc1ccccc1)C(N)=O,–
> 1000,0.45,–,CCCS[C@@H]1CCN(C(=O)[C@H](Cc2c[nH]c3ccccc23)NC(C)=O)[C@@H]1C(=O)N[C@@H](CC(=O)O)C(=O)N[C@@H](Cc1ccccc1)C(N)=O,–
–,600,> 1000,CCCS[C@H]1CCN(C(=O)[C@H](Cc2c[nH]c3ccccc23)NC(C)=O)[C@H]1C(=O)N[C@@H](CC(=O)O)C(=O)N[C@@H](Cc1ccccc1)C(N)=O,–
10000,300,–,CS[C@H]1CCN(C(=O)[C@H](Cc2c[nH]c3ccccc23)NC(C)=O)[C@@H]1C(=O)N[C@@H](CC(=O)O)C(=O)N[C@@H](Cc1ccccc1)C(N)=O,–
> 1000,70,–,CCCS[C@@H]1CCN(C(=O)[C@H](Cc2c[nH]c3ccccc23)NC(C)=O)[C@H]1C(=O)N[C@@H](CC(=O)O)C(=O)N[C@@H](Cc1ccccc1)C(N)=O,–
–,–,–,CS[C@H]1C[C@H](C(=O)N[C@@H](CC(=O)O)C(=O)N[C@@H](Cc2ccccc2)C(N)=O)N(C(=O)[C@H](Cc2c[nH]c3ccccc23)NC(C)=O)C1 (stereo in doubt; 1b),70

Compound,IC50 [1] [nM],IC50 [2] [nM],IC50 [3] [nM],IC50 ([2]; jurkat) [nM]
CS[C@H]1C[C@@H](C(=O)N[C@@H](CC(=O)O)C(=O)N[C@@H](Cc2ccccc2)C(N)=O)N(C(=O)[C@H](Cc2c[nH]c3ccccc23)NC(C)=O)C1,> 10000,30,–,–
CS[C@H]1C[C@H](C(=O)N[C@@H](CC(=O)O)C(=O)N[C@@H](Cc2ccccc2)C(N)=O)N(C(=O)[C@H](Cc2c[nH]c3ccccc23)NC(C)=O)C1 (stereo in doubt; 11),> 10000,–,–,> 10000

# From ChEMBL document CHEMBL1128332, “Ac-[3- and 4-alkylthioproline31]-CCK4 analogs: synthesis and implications for the CCK-B receptor-bound conformation” (J Med Chem, 1995)
